How the values were obtained:
[1] = target: T1, Equilibrative nucleoside transporter 1 (Homo sapiens, UniProt Q99808); experiment: Inhibition of [3H]NBTI binding to nucleoside transport protein of human erythrocyte membrane
T1 sequence (Q99808 whole entry): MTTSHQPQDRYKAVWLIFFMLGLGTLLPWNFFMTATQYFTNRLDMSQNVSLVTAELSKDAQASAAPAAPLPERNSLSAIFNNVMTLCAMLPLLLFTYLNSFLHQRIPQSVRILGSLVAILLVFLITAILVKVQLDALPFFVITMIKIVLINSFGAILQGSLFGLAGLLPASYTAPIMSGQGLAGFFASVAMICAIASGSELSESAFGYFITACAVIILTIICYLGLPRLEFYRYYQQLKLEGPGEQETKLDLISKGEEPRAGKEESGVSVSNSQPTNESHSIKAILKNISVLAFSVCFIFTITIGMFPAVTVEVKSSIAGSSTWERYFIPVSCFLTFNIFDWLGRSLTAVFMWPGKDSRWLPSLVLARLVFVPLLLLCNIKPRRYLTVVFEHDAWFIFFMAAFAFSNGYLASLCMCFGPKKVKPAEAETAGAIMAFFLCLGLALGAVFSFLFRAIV
Method in brief: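 Equilibrium displacement of [3H]NBTI (KD 0.59 nM) from human erythrocyte ghost membranes at 25 °C. Membranes prepared by hypotonic lysis in Tris-HCl/MgCl2 pH 8.0 and resuspended in 50 mM Tris-HCl pH 7.4. Compounds giving ≥50% inhibition at 10 μM were run over a concentration range. IC50 values were converted to Ki, n = 3, reported with SEM.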

[2] = target: T2, Equilibrative nucleoside transporter 1 (Homo sapiens) (UniProt Q99808); experiment: Displacement of [3H]NBTI from human erythrocyte membrane at 10 uM
T2 sequence (whole entry): T1 sequence (Q99808 whole entry)
Method in brief: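 Human erythrocyte ghost membranes (whole blood lysed in 10 mM MgCl2/10 mM Tris-HCl pH 8.0, repeated water washes, resuspended in 50 mM Tris-HCl pH 7.4, stored −80 °C) incubated to equilibrium at 25 °C with [3H]NBTI (KD 0.59 nM). Test compound at a single 10 μM concentration. Result expressed as percent displacement of specific radioligand binding.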

Work on COc1ccccc1Cn1cnc2c(SCc3ccc([N+](=O)[O-])cc3)ncnc21 yielded a Ki [1] of 110 nM.

In the case of O=[N+]([O-])c1ccc(CSc2ncnc3c2ncn3Cc2ccccc2-c2ccc(C(F)(F)F)cc2)cc1, the Ki [1] is reported as 39 nM.

Compound COc1ccccc1-c1ccccc1Cn1cnc2c(SCc3ccc([N+](=O)[O-])cc3)ncnc21 has a Ki [1] of 225 nM.

Work on Cc1ccc(Cn2cnc3c(SCc4ccc([N+](=O)[O-])cc4)ncnc32)cc1 yielded a Ki [1] of 711 nM.

O=[N+]([O-])c1ccc(CSc2ncnc3c2ncn3Cc2cccc(O)c2)cc1 gave a Ki [1] of 153 nM.

O=[N+]([O-])c1ccc(CSc2ncnc3c2ncn3Cc2ccc([N+](=O)[O-])cc2)cc1 gave a Ki [1] of 200 nM.

With Cc1ccccc1-c1ccccc1Cn1cnc2c(SCc3ccc([N+](=O)[O-])cc3)ncnc21 the Ki [1] was 126 nM.

Work on O=[N+]([O-])c1ccc(CSc2ncnc3c2ncn3Cc2cc(F)cc(F)c2)cc1 yielded a Ki [1] of 1540 nM.

Compound O=[N+]([O-])c1ccc(CSc2ncnc3c2ncn3Cc2ccccc2-c2ccccc2O)cc1 has a Ki [1] of 196 nM.

Compound COc1cccc(-c2ccccc2Cn2cnc3c(SCc4ccc([N+](=O)[O-])cc4)ncnc32)c1 has a Ki [1] of 221 nM.

With O=[N+]([O-])c1ccc(CSc2ncnc3c2ncn3Cc2c(Cl)cccc2Cl)cc1 the Binding activity [2] was 6%.

Work on O=[N+]([O-])c1ccc(CSc2ncnc3c2ncn3Cc2cccc(C(F)(F)F)c2)cc1 yielded a Ki [1] of 2170 nM.

O=[N+]([O-])c1ccc(CSc2ncnc3c2ncn3CCc2ccccc2)cc1 was tested, and the Ki [1] was 2200 nM.

Work on O=[N+]([O-])c1ccc(CSc2ncnc3c2ncn3CCCc2ccccc2)cc1 yielded a Ki [1] of 488 nM.

In the case of O=[N+]([O-])c1ccc(CSc2ncnc3c2ncn3Cc2ccccc2-c2ccccc2F)cc1, the Ki [1] is reported as 111 nM.

In the case of O=[N+]([O-])c1ccc(CSc2ncnc3c2ncn3Cc2cc(F)ccc2F)cc1, the Ki [1] is reported as 1640 nM.

Work on O=[N+]([O-])c1ccc(CSc2ncnc3c2ncn3Cc2ccc(I)cc2)cc1 yielded a Ki [1] of 130 nM.

Compound O=[N+]([O-])c1ccc(CSc2ncnc3c2ncn3Cc2ccc(OC(F)(F)F)cc2)cc1 has a Binding activity [2] of 24%.

For O=[N+]([O-])c1ccc(CSc2ncnc3c2ncn3Cc2ccc(F)cc2F)cc1, the Ki [1] was 4880 nM.

Work on O=[N+]([O-])c1ccc(CSc2ncnc3c2ncn3Cc2ccccc2-c2ccc(O)cc2)cc1 yielded a Ki [1] of 154 nM.

O=[N+]([O-])c1ccc(CSc2ncnc3c2ncn3Cc2ccc(F)c(F)c2)cc1 showed a Ki [1] of 653 nM.

O=[N+]([O-])c1ccc(CSc2ncnc3c2ncn3Cc2ccccn2)cc1 showed a Binding activity [2] of 42%.

O=[N+]([O-])c1ccc(CSc2ncnc3c2ncn3Cc2c(F)cccc2F)cc1 was tested, and the Binding activity [2] was 32%.

O=[N+]([O-])c1ccc(CSc2ncnc3c2ncn3Cc2ccccc2-c2ccsc2)cc1 was tested, and the Ki [1] was 89 nM.

With O=[N+]([O-])c1ccc(CSc2ncnc3c2ncn3Cc2cccc(Cl)c2)cc1 the Ki [1] was 212 nM.

O=[N+]([O-])c1ccc(CSc2ncnc3c2ncn3Cc2cccnc2)cc1 was tested, and the Ki [1] was 2710 nM.

Compound O=[N+]([O-])c1ccc(CSc2ncnc3c2ncn3Cc2ccc(Cl)cc2)cc1 has a Ki [1] of 236 nM.

For O=[N+]([O-])c1ccc(CSc2ncnc3c2ncn3Cc2ccc(F)cc2)cc1, the Ki [1] was 3340 nM.

O=[N+]([O-])c1ccc(CSc2ncnc3c2ncn3Cc2ccncc2)cc1 gave a Ki [1] of 2170 nM.

COc1ccc(-c2ccccc2Cn2cnc3c(SCc4ccc([N+](=O)[O-])cc4)ncnc32)cc1 was tested, and the Ki [1] was 104 nM.

O=[N+]([O-])c1ccc(CSc2ncnc3c2ncn3Cc2ccccc2Cl)cc1 gave a Binding activity [2] of 44%.

Work on Nc1ccccc1Cn1cnc2c(SCc3ccc([N+](=O)[O-])cc3)ncnc21 yielded a Ki [1] of 124 nM.

With O=[N+]([O-])c1ccc(CSc2ncnc3c2ncn3Cc2ccccc2-c2ccccc2)cc1 the Ki [1] was 281 nM.

O=[N+]([O-])c1ccc(CSc2ncnc3c2ncn3Cc2ccccc2-c2cccs2)cc1 was tested, and the Ki [1] was 129 nM.

O=[N+]([O-])c1ccc(CSc2ncnc3c2ncn3Cc2ccc(Cl)c(Cl)c2)cc1 showed a Binding activity [2] of 34%.

O=[N+]([O-])c1ccc(CSc2ncnc3c2ncn3Cc2cccc(F)c2)cc1 showed a Ki [1] of 361 nM.

In the case of O=[N+]([O-])c1ccc(CSc2ncnc3c2ncn3Cc2cccc(F)c2F)cc1, the Binding activity [2] is reported as 32%.

O=[N+]([O-])c1ccc(CSc2ncnc3c2ncn3Cc2ccccc2O)cc1 was tested, and the Ki [1] was 39 nM.

In the case of O=[N+]([O-])c1ccc(CSc2ncnc3c2ncn3Cc2ccccc2-c2cccc(C(F)(F)F)c2)cc1, the Ki [1] is reported as 86 nM.

COc1ccc(Cn2cnc3c(SCc4ccc([N+](=O)[O-])cc4)ncnc32)cc1 showed a Ki [1] of 563 nM.

Work on O=[N+]([O-])c1ccc(CSc2ncnc3c2ncn3Cc2ccccc2-c2cccc(O)c2)cc1 yielded a Ki [1] of 196 nM.

In the case of O=[N+]([O-])c1ccc(CSc2ncnc3c2ncn3Cc2ccccc2F)cc1, the Binding activity [2] is reported as 38%.

O=[N+]([O-])c1ccc(CSc2ncnc3c2ncn3Cc2ccccc2-c2ccc(F)cc2)cc1 was tested, and the Ki [1] was 93 nM.

Compound COc1cc(Cn2cnc3c(SCc4ccc([N+](=O)[O-])cc4)ncnc32)cc(OC)c1 has a Binding activity [2] of 47%.

Compound COc1cccc(Cn2cnc3c(SCc4ccc([N+](=O)[O-])cc4)ncnc32)c1 has a Ki [1] of 264 nM.

CC(C)(C)OC(=O)Nc1ccccc1Cn1cnc2c(SCc3ccc([N+](=O)[O-])cc3)ncnc21 gave a Ki [1] of 422 nM.

From ChEMBL document CHEMBL1138795, “Inhibition of nucleoside transport by new analogues of 4-nitrobenzylthioinosine: replacement of the ribose moiety by substituted benzyl groups” (J Med Chem, 2004)
